Reference: PubChem BioAssay
Records with an inconclusive call do not appear.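 Rule for the calls, unless noted: active = inhibition over a set limit, the all-compound mean plus 3 SD, in both replicate runs; inconclusive = over that limit in just one replicate run; inactive = at or under that limit in both runs.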

Legend:
[1] = S. cerevisiae growth inhibition in permissive medium (OD615), pilot counter-assay for S. cerevisiae lifespan shortening project, permissive growth control (AID 705;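 active = growth inhibition above 25% in both replicates, a cutoff set 3 SD above the mean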); conditions: OD615, 24 h, at 10 µM, active compounds read high
Method in brief: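 Timing: 24 h exposure, 30 °C / Material: Saccharomyces cerevisiae strain carrying genetically modified DeaD replicative-lifespan system / Signal: OD at 615 nm / Compound: 10 µM single dose, 0.25% DMSO / Medium: SC raffinose/galactose permissive medium / Evaluation: reduction in yeast growth (OD615)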

[2] = S. cerevisiae growth inhibition in restrictive medium, OD615, pilot screen, restrictive growth control, yeast lifespan reduction project (AID 706;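 active = growth inhibition above a set limit, 3 SD over mean compound inhibition, in both replicates, cut at about 43% in these data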;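 note: modified DeaD lifespan yeast strain shifted to restrictive glucose medium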); conditions: OD615, 48 h, at 10 µM, active compounds read high
Method in brief: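 System: Engineered S. cerevisiae DeaD strain | Detection: OD615 | Buffer or medium: CSMM-D glucose medium | Doses: 10 µM compound, 0.25% DMSO | Timing: 4 h pre-growth plus 48 h compound exposure, 30 °C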

[3] = doxorubicin toxicity protection in MRP-1 cells – H69AR cells, CellTiter-Glo, duplicate, MRP-1 activator project, pilot screen (AID 807;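 active = viability increase at or above a cutoff of the median across tested compounds plus 3 SD, cut at about 8.5% in these data, passing the limit was not always enough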;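 note: compound pretreatment 18-22 h then 72 h combined with doxorubicin; 0% = doxorubicin alone and 100% = vehicle without doxorubicin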); conditions: H69AR viability with doxorubicin, CellTiter-Glo luminescence; at 10 µM; active compounds read high
[4] = viability of HCT116 without oncogenic beta-catenin – human colon tumor cells, pilot screen (AID 823;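 active = cell viability at or below a set limit in both duplicate runs, the limit being the all-compound median minus 4 SD, cut at about 23% in these data, passing the limit was not always enough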;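 note: 0% = wells killed by 20 µM Hyamine and 100% = untreated DMSO cell wells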); conditions: HCT116 beta-catenin knockout viability, CellTiter-Glo, 60 h; at 10 µM; active compounds read low
[5] = viability of PTEN-null HCT116 cells – cell-based, HCT116 clonal line, CellTiter-Glo, pilot screen (AID 824;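 active = viability at or below 27.92% in each of two runs, the all-compound median minus 4 SD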;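 note: 0% = 20 µM Hyamine control and 100% = vehicle cell control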); conditions: HCT116 PTEN-deleted viability, 60 h, at 10 µM, active compounds read low
[6] = RAM pathway blockade in budding yeast – dse1pr::URA3 reporter, 5-FOA selection, pilot screen (AID 869);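 note: 0% = DMSO wells with no growth and 100% = 10 µM 1-NA-PP1 with full growth; RAM network block rescues cells from 5-FOA so hits raise OD615 growth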; conditions: S. cerevisiae dse1pr::URA3 5-FOA growth, OD615, 2 d; at 10 µM; active compounds read high; strain carries analog-sensitive mutant Cbk1 kinase
[7] = RAM signaling pathway blockade in yeast – S. cerevisiae, Pdr1DBD-CYC8 efflux-inhibited sensitized strain, primary screen (AID 1298;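 active = RAM network inhibition above 8.4% in each of two replicates, 3 SD over the compound average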;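 note: 0% = DMSO untreated cells without growth and 100% = 10 µM 1-NA-PP1 full growth; higher means more yeast growth rescued from 5-FOA killing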); conditions: S. cerevisiae cbk1-as DSE1-URA3 strain, 5-FOA growth OD615, 2 d; at 50 µM; active compounds read high

CN1/C(=C/C=N/n2cnnc2)C(C)(C)c2ccccc21
inactive: growth inhibition [1] -6.3% | growth inhibition [2] -17.9% | viability increase [3] -0.78% | viability [4] 98% | viability [5] 93.2% | inhibition [6] 0.465% | RAM network inhibition [7] 3.01%

O=C(NCCN1C(=O)C2C3C=CC(C3)C2C1=O)Nc1ccc(Br)cc1 (configuration not stated)
inactive: growth inhibition [1] -9% | growth inhibition [2] 9.2% | viability increase [3] -1.13% | viability [4] 103% | viability [5] 88.3% | inhibition [6] 0.81% | RAM network inhibition [7] 0.1%

CCOC(=O)N1CCN(C(=O)Cc2ccc(Cl)cc2)CC1
inactive: growth inhibition [1] 3.9% | growth inhibition [2] -5.01% | viability increase [3] -1.27% | viability [4] 99.2% | viability [5] 95.3% | inhibition [6] 2.03% | RAM network inhibition [7] 6.67%

c1ccc(CSc2nnc(-c3ccco3)n2Cc2ccco2)cc1
inactive: growth inhibition [1] -5.04% | growth inhibition [2] 0.405% | viability increase [3] -3.83% | viability [4] 88.6% | viability [5] 87.4% | inhibition [6] 1.85% | RAM network inhibition [7] 3.53%

O=C(c1ccc(CS(=O)(=O)c2ccccc2)o1)N1CCOCC1
inactive: growth inhibition [1] -12.2% | growth inhibition [2] -15.5% | viability increase [3] -0.71% | viability [4] 105% | viability [5] 95.8% | inhibition [6] 1.19% | RAM network inhibition [7] 3.8%

COc1ccc(NC(C)=O)cc1NC(=O)CSc1nnc(-c2cccnc2)n1C
inactive: growth inhibition [1] -5.75% | growth inhibition [2] -0.47% | viability increase [3] -0.83% | viability [4] 104% | viability [5] 100% | inhibition [6] 0.485% | RAM network inhibition [7] 1.19%

S=c1nc(-c2ccccc2)n(CCCn2ccnc2)c2c1CCCC2
inactive: growth inhibition [1] -6.46% | growth inhibition [2] -0.21% | viability increase [3] 0.85% | viability [4] 102% | viability [5] 95.6% | inhibition [6] 2.03% | RAM network inhibition [7] -0.69%

CCSc1nnc2c(n1)[nH]c1c(C)cccc12
inactive: growth inhibition [1] -6.89% | growth inhibition [2] -1.28% | viability increase [3] -5.1% | viability [4] 47.9% | viability [5] 65.5% | inhibition [6] 4% | RAM network inhibition [7] 4.68%

CCC(=O)NC(c1ccccc1)c1nc2ccccc2[nH]1 (configuration not stated)
inactive: growth inhibition [1] -12.9% | growth inhibition [2] -14.2% | viability increase [3] -0.96% | viability [4] 100% | viability [5] 97.4% | inhibition [6] 1.48% | RAM network inhibition [7] 0.62%

CCOC(=O)Cc1csc(NC(=O)COc2ccc(N(C)S(=O)(=O)c3cccs3)cc2)n1
inactive: growth inhibition [1] -7.54% | growth inhibition [2] -11.7% | viability increase [3] -1.76% | viability [4] 71% | viability [5] 80.3% | inhibition [6] 0.12% | RAM network inhibition [7] 1.7%

Cc1c2cnn(-c3ccccc3)c(=O)c2c(C)n1CCCC(=O)N1CCN(C)CC1
inactive: growth inhibition [1] -6.96% | growth inhibition [2] -7.72% | viability increase [3] -1.33% | viability [4] 104% | viability [5] 96.2% | inhibition [6] 1.86% | RAM network inhibition [7] 3.19%

O=C(Nc1nc(-c2cccs2)cs1)c1ccc(S(=O)(=O)N2CCCCC2)cc1
inactive: growth inhibition [1] 0.945% | growth inhibition [2] -2.17% | viability increase [3] -3.02% | viability [4] 71.7% | viability [5] 61.8% | inhibition [6] 1.4% | RAM network inhibition [7] 4.06%

Cc1cccc(-c2nc(CS(=O)CC(=O)N3CCCCC3)c(C)o2)c1 (configuration not stated)
inactive: growth inhibition [1] -8.38% | growth inhibition [2] -15.3% | viability increase [3] -0.7% | viability [4] 101% | viability [5] 92.3% | inhibition [6] 0.205% | RAM network inhibition [7] 3.41%

COc1ccc(NC(=O)c2cc3c(=O)n(C)c4ccccc4c3n2C)cc1OC
inactive: growth inhibition [1] -0.735% | growth inhibition [2] -6.07% | viability increase [3] -5.17% | viability [4] 93.8% | viability [5] 80.9% | inhibition [6] 2.05% | RAM network inhibition [7] 5.74%

COc1ccc(OC)c2sc(NC(=O)c3ccc(Br)s3)nc12
inactive: growth inhibition [1] -1.73% | growth inhibition [2] -13% | viability increase [3] -3.64% | viability [4] 85.1% | viability [5] 59.5% | inhibition [6] 2.71% | RAM network inhibition [7] 2.69%

Cn1nc(-c2ccc(Cl)cc2)c2cc(C(=O)N3CCN(C(=O)c4ccco4)CC3)sc21
inactive: growth inhibition [1] 5.26% | growth inhibition [2] 15.6% | viability increase [3] -6.46% | viability [4] 66.6% | viability [5] 66.2% | inhibition [6] 0.755% | RAM network inhibition [7] 4.92%
